{"source": "ChEMBL document CHEMBL1130177", "about": "“6 beta-Propynyl-substituted steroids: mechanism-based enzyme-activated irreversible inhibitors of aromatase” (J Med Chem, 1997)", "key": {"[1]": {"test": "Compound was tested for inactivation kinetic values", "conditions": "read-out: Ki app (inact)", "outline": "(§1)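 Inhibitor, various concentrations, preincubated at 37 °C with placental microsomes (0.08-0.1 mg/mL) and NADPH (0.1 mM) in 0.1 M phosphate pH 7.4. Aliquots taken over time, diluted 10-fold in cold buffer, then assayed with 0.25 µM [1β-3H]androstenedione plus NADPH-generating system, 30 min at 37 °C. Half-lives plotted against 1/[I] (Kitz-Wilson); Ki(inact) from X-intercept, T1/2 from Y-intercept; duplicate determinations.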"}, "[2]": {"test": "The T1/2 value was obtained from the time point at which each half-time reached 50% of its value at zero time", "type": "ADME", "outline": "as §1"}, "Aromatase [3]": {"biological_target": "T1, Aromatase (Homo sapiens, UniProt P11511)", "T1 sequence (P11511 whole entry)": "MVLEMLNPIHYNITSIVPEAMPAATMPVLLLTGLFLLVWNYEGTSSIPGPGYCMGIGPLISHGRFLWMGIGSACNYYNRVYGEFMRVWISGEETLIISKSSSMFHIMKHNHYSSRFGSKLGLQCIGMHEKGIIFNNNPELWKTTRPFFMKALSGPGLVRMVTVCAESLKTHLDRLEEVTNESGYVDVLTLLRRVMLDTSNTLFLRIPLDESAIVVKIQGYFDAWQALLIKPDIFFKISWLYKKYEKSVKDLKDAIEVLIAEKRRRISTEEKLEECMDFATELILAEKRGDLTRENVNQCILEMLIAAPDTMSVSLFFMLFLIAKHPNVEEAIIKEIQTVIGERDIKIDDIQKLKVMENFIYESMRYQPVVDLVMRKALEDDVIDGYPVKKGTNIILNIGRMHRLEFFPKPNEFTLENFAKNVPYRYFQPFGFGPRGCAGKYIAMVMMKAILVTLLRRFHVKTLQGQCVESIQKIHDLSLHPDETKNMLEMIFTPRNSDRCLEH", "test": "Binding affinity for human placental microsome Cytochrome P450 19A1 by nonlinear regression analysis", "conditions": "read-out: Ki app", "outline": "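Human placental microsomes (0.025-0.03 mg protein) in 1.0 mL 0.1 M phosphate buffer pH 7.4, 37 °C in air, 10 min, initial velocity conditions. [1β-3H]androstenedione diluted with unlabelled androstenedione, 0.005-0.25 µM. Inhibitor at 250, 375 and 500 nM, plus no-inhibitor controls and 0-min blanks. 3H2O release counted; Ki derived by regression analysis; duplicate determinations.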"}, "[4]": {"test": "Selectivity index of Kcat/app Ki(inact)", "outline": "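Lyophilized human placental microsomes (0.08-0.1 mg/mL protein) were preincubated at 37 °C with varied inhibitor concentrations and 0.1 mM NADPH in 0.1 M phosphate buffer, pH 7.4. Timed aliquots were diluted 10-fold in cold buffer. Residual activity was read as 3H2O release from 0.25 µM [1β-3H]androstenedione with an NADPH-generating system (30 min, 37 °C). Half-life versus 1/[I] (Kitz-Wilson) gave Ki(inact) and kcat. Duplicates.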"}, "Aromatase [5]": {"biological_target": "T1, Aromatase", "test": "Inhibition of human placental microsome Cytochrome P450 19A1", "outline": "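Tritiated-water release assay in 0.1 M phosphate pH 7.4. Lyophilized human placental microsomes (0.25 mg) with 0.25 µM [1β-3H]androstenedione, glucose 6-phosphate 5.3 mM, NADP 0.6 mM, G6PDH, 1.0 mM EDTA. Inhibitors from 10^-5 to 10^-8 M, added in ethanol. 15 min at 37 °C; CHCl3 extraction, then the aqueous phase counted by scintillation.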"}, "[6]": {"test": "The T1/2 values were obtained from the time point at which each half-time reached 50% of its value at zero time", "type": "ADME", "outline": "as §1"}}}
{"smiles": "C#CC[C@@H]1CC2C3CCC(=O)C3(C)CCC2C2(C)CCC(=O)C=C12", "note": "(some centres undefined)", "values": [{"measurement": "KI (inactivation)", "setting": "[1]", "result": 72.4, "unit": "nM"}, {"measurement": "T1/2", "setting": "[2]", "result": 7.6, "unit": "min"}, {"measurement": "Ki", "setting": "Aromatase [3]", "result": 10, "unit": "nM"}, {"measurement": "Selectivity index", "setting": "[4]", "result": 21}, {"measurement": "IC50", "setting": "Aromatase [5]", "result": 31, "unit": "nM"}]}
{"smiles": "C#CC[C@H]1CC2C(CCC3(C)C(=O)CCC23)C2CCC(=O)C=C21", "note": "(some centres undefined)", "values": [{"measurement": "Ki", "setting": "Aromatase [3]", "result": 65.8, "unit": "nM"}, {"measurement": "IC50", "setting": "Aromatase [5]", "result": 187, "unit": "nM"}]}
{"smiles": "C#CC[C@]12CCC(=O)C=C1CC[C@@H]1[C@@H]2CC[C@]2(C)C(=O)CC[C@@H]12", "note": "[PLOMESTANE]", "values": [{"measurement": "KI (inactivation)", "setting": "[1]", "result": 59.5, "unit": "nM"}, {"measurement": "Ki", "setting": "Aromatase [3]", "result": 15.2, "unit": "nM"}, {"measurement": "Selectivity index", "setting": "[4]", "result": 24}, {"measurement": "T1/2", "setting": "[6]", "result": 8.9, "unit": "min"}, {"measurement": "IC50", "setting": "Aromatase [5]", "result": 56.2, "unit": "nM"}]}
{"smiles": "C#CC[C@H]1CC2C3CCC(=O)C3(C)CCC2C2(C)CCC(=O)C=C12", "note": "(some centres undefined)", "values": [{"measurement": "Ki", "setting": "Aromatase [3]", "result": 37, "unit": "nM"}, {"measurement": "IC50", "setting": "Aromatase [5]", "result": 176, "unit": "nM"}]}
{"smiles": "C#CC[C@@H]1CC2C(CCC3(C)C(=O)CCC23)C2CCC(=O)C=C21", "note": "(some centres undefined)", "values": [{"measurement": "KI (inactivation)", "setting": "[1]", "result": 19.8, "unit": "nM"}, {"measurement": "T1/2", "setting": "[2]", "result": 8.9, "unit": "min"}, {"measurement": "Ki", "setting": "Aromatase [3]", "result": 47.6, "unit": "nM"}, {"measurement": "Selectivity index", "setting": "[4]", "result": 65}, {"measurement": "IC50", "setting": "Aromatase [5]", "result": 275, "unit": "nM"}]}
